From PMC3171079 (The Journal of General Physiology, 2011)
Entries after “also recorded” stand apart in the source; their conditions may differ. Values belong to the compound of their own block, whether it stands above or below them.

Assays:
[1] = test system: Cx26/Cx32T junctional channels; assay: Parachute assay for gap junctional communication; assay type: cell-based, rat; conditions: n = 4–9
How it was run: (§1)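 Parachute dye-coupling assay. Connexin-expressing HeLa donor cells were labelled for 30 min at 37°C with 10 µM CM-DiI plus 5 µM calcein-AM, washed in PBS/glucose, trypsinized and seeded at ~1:150 onto semi-confluent unlabelled receiver monolayers. Cells attached for 3 h at 37°C with extracellular taurine. Calcein-positive receivers per DiI-labelled donor were averaged and normalized to control cultures.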

[2] = test system: nontagged Cx26 junctional channels; assay: Parachute assay for gap junctional communication; assay type: cell-based; conditions: n = 4–9; for Intercellular calcein transfer: extracellular taurine, normalized to control
How it was run: as §1

[3] = test system: homomeric Cx32T hemichannels; assay: TSF liposome hemichannel activity; assay type: biochemical, rat; conditions: taurine-exposed liposomes
How it was run: (§2)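 Rat connexins carrying a C-terminal thrombin-site–HA(HN)6 tag were expressed in Tet-On HeLa (1 µg/ml dox, 48 h). Hemichannels were octylglucoside-solubilized, anti-HA immunopurified and reconstituted into PC/PS/rhod-PE liposomes entrapping urea buffer. Taurine was present in iso-osmolar urea/sucrose gradients (300,000 gav, 3 h, 37°C). Bands were followed by rhod-PE fluorescence, densities by refractometry at 25°C. Lower-band fraction was Poisson-corrected and normalized to the preparation maximum.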

[4] = test system: homomeric Cx26T hemichannels; assay: TSF liposome hemichannel activity; assay type: biochemical, rat
How it was run: as §2

[5] = test system: heteromeric Cx26/Cx32T hemichannels; assay: TSF liposome hemichannel activity; assay type: biochemical, rat; conditions: taurine-exposed liposomes
How it was run: as §2

[6] = test system: heteromeric Cx26T/Cx32 hemichannels; assay: TSF liposome hemichannel activity; assay type: biochemical, rat
How it was run: as §2

[7] = test system: heteromeric Cx26Tc/Cx32 hemichannels; assay: TSF liposome hemichannel activity, tag cleaved; assay type: biochemical, rat
How it was run: (§3)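 Tagged rat hemichannels were anti-HA immunopurified from dox-induced Tet-On HeLa, then cleaved with 2 U thrombin for 18 h at 4°C, leaving LVPR at the C-terminus. They were reconstituted by gel filtration into rhod-PE-labelled liposomes in urea buffer, then centrifuged for 3 h at 37°C through iso-osmolar urea/sucrose gradients containing aminosulfonate. Band densities were read by refractometry. Lower-band fraction was Poisson-corrected, normalized per preparation and pooled.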

[8] = test system: homomeric Cx26Tc hemichannels; assay: TSF liposome hemichannel activity, tag cleaved; assay type: biochemical, rat; conditions: 10 mM taurine; tag cleaved (LVPR left); n = 5–8
How it was run: as §3

[9] = test system: homomeric Cx32Tc hemichannels; assay: TSF liposome hemichannel activity, tag cleaved; assay type: biochemical, rat
How it was run: as §3

[10] = test system: heteromeric Cx26/Cx32Tc hemichannels; assay: TSF liposome hemichannel activity, tag cleaved; assay type: biochemical, rat
How it was run: as §3

[11] = test system: untagged heteromeric Cx26/Cx32 hemichannels; assay: TSF liposome hemichannel activity, untagged; assay type: biochemical; conditions: with AS treatment
[12] = test system: untagged homomeric Cx26 hemichannels; assay: TSF liposome hemichannel activity, untagged; assay type: biochemical; conditions: with AS treatment
[13] = test system: Cx26/Cx32T hemichannels; assay: Hemichannel calcein uptake by HeLa cells; assay type: cell-based, rat; conditions: extracellular taurine, low [Ca2+]ex; n = 3
[14] = test system: Cx26T/Cx32 hemichannels; assay: Hemichannel calcein uptake by HeLa cells; assay type: cell-based, rat; conditions: extracellular taurine, low [Ca2+]ex; n = 3
[15] = test system: the different tagged connexin hemichannels other than Cx26/Cx32T; assay: Hemichannel calcein uptake by HeLa cells; assay type: cell-based, rat; conditions: extracellular taurine, low [Ca2+]ex; n = 3
[16] = test system: nontagged Cx26 hemichannels; assay: Hemichannel calcein uptake by HeLa cells; assay type: cell-based; conditions: extracellular taurine, low [Ca2+]ex; n = 3
How it was run: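 HeLa clone stably expressing nontagged Cx26. Semi-confluent monolayers were washed, then loaded for 30 min at 37°C in low-Ca buffer (0.5 mM CaCl2, 30 mM KCl, 11 mM glucose, Tris pH 7.4) with 100 µM calcein, with or without taurine. Cells were washed in 2 mM Ca buffer and imaged. Dye-containing cells were counted, and each taurine condition was normalized to its own taurine-free control.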

[17] = test system: Cx32T junctional channels; assay: Parachute assay for gap junctional communication; assay type: cell-based, rat; conditions: extracellular taurine; normalized to control; n = 4–9
How it was run: as §1

[18] = test system: Cx26T/Cx32 junctional channels; assay: Parachute assay for gap junctional communication; assay type: cell-based, rat; conditions: extracellular taurine; normalized to control; n = 4–9
[19] = test system: Cx26CT–^biotCL3 interaction; assay: CT+CL peptide-binding assay; design: species or system rat
[20] = test system: Cx26CL (15N-labeled); assay: 1H-15N HSQC NMR interaction; assay type: binding, rat; conditions: 10 µM Cx26CL, pH 7.0, 42°C, 6% LPPG, 20 mM MES
[21] = test system: Cx26CL–Cx26CT complex; assay: 1H-15N HSQC NMR, effect of taurine on CL–CT complex; assay type: binding, rat; conditions: pH 7.0, 42°C
[22] = test system: hemichannels that contained connexin26 (Cx26), homomeric or with Cx32 (heteromeric); conditions: cytoplasmic concentrations; ref Tao and Harris, 2004; cited from earlier work
[23] = 37°C; source not given; cited from earlier work
[24] = extracellular HEPES in presence of extracellular taurine
[25] = up to 50 mM of protonated taurine
[26] = tag cleaved (LVPR left), n = 5–8
[27] = 30 mM taurine, 4 mM Cx26CT, 10 µM Cx26CL

Compound: O=S(=O)(O)CCN1CCN(CCO)CC1 [HEPES]
Block of taurine effect on junctional channel permeability of calcein [1, 24]: effectively eliminated the taurine effect; also recorded: AS insensitive
Block of taurine effect on junctional calcein transfer [2, 24]: eliminated by HEPES; also recorded: restored AS insensitivity

Taurine concentration for complete dissociation of CL–CT peptides ([19]; 10 µM ^biotCL3, not fit to any standard binding isotherm): ~5 mM
Disruption of CL–CT peptide interaction ([19]; 1 mM taurine, pH 6.5, 10 µM ^biotCL3): Approximately 50%
pH dependence of taurine disruption of CL–CT interaction ([19]; pH 6.5 versus 7.4, 10 µM ^biotCL3): substantially greater at the lower pH
Compound: NCCS(=O)(=O)O [taurine, β-aminosulfonic acid]
Pore narrowing (intermediate band in TSF) [3]: do not form intermediate bands
Effect on pore diameter (TSF band density) ([4]; 10 mM AS (taurine)): no discernable effect on the pore diameter
Inhibition of hemichannels (TSF) [4, 25]: not inhibited
Pore narrowing (intermediate band in TSF) [5]: do not form intermediate bands
Pore narrowing (intermediate band in TSF) ([6]; taurine-exposed liposomes): do not form intermediate bands
Inhibition of hemichannels (TSF) [6, 25]: not inhibited
AS inhibition of hemichannel activity (TSF) ([7]; 10 mM taurine, tag cleaved (LVPR left), n = 5–8): AS inhibition was restored
Pore narrowing (intermediate band in TSF) ([7]; taurine-exposed liposomes): do not form intermediate bands
AS effect on hemichannel activity (TSF) [8]: remained AS insensitive
AS sensitivity of hemichannel activity (TSF) [9, 26]: AS insensitive
Pore narrowing (intermediate band in TSF) ([9]; taurine-exposed liposomes): do not form intermediate bands
AS sensitivity of hemichannel activity (TSF) [10, 26]: AS sensitive
Pore narrowing (intermediate band in TSF) ([10]; taurine-exposed liposomes): do not form intermediate bands
Occlusion of hemichannels (TSF band shift from lowest to upper band) [11]: full occlusion of the hemichannels
Occlusion of hemichannels (TSF band shift from lowest to upper band) [12]: full occlusion of the hemichannels
Completeness of inhibition of dye uptake [13]: not complete
Calcein dye uptake [14]: absence of effect
Calcein dye uptake [15]: absence of effect
Calcein hemichannel uptake [16]: markedly reduced
Intercellular calcein transfer [17]: unchanged compared with controls
Intercellular calcein transfer ([1]; extracellular taurine, normalized to control): decreased
Intercellular calcein transfer [18]: not in the Cx26T/Cx32 cells or the Cx26T cells
Intercellular calcein transfer [2]: markedly reduced
Intercellular calcein transfer ([2]; listed as AS): substantially reduced
Effect of taurine on Cx26CT–CL3 interaction ([19]; 10 mM taurine, 10 µM CL peptide): substantial but not complete dissociation; also recorded: substantially reduced
Concentration dependence of disruption of CL–CT interaction ([19]; pH 6.5 and 7.4, 10 µM ^biotCL3): a linear function of the log of taurine concentration
Interaction with Cx26CL by NMR (resonance peaks affected) ([20]; 30 mM taurine): taurine interacts with the Cx26CL at some residues (peaks iii and iv)
Effect on Cx26CL–Cx26CT complex by NMR, Fig. 8 B peaks [21, 27]: a negligible effect of taurine on the Cx26CL–Cx26CT complex
Effect on Cx26CL–Cx26CT complex by NMR, Fig. 8 D peaks [21, 27]: move to unique positions in the presence of both taurine and the Cx26CT
Effect on Cx26CL–Cx26CT interaction by NMR, Fig. 8 C peaks [21, 27]: taurine reverses the Cx26CL–Cx26CT interaction at this position
Mode of action on Cx26CT–Cx26CL interaction ([21]; concluded from NMR): competitive inhibitor of the interaction between Cx26CT and the Cx26CL
Inhibition of Cx26-containing hemichannels by cytoplasmic AS [22]: inhibitory at cytoplasmic concentrations
pKa [23]: 8.8

Compound: Cx26CT: peptide with sequence corresponding to the Cx26CT (residues 213–226) (LFIRYCSGKSKRPV)
Interaction with Cx26CL by NMR (resonance peaks affected) ([20]; 4 mM Cx26CT): more resonance peaks are affected by the Cx26CT than by taurine
